Laboratory results as given in ChEMBL document CHEMBL1671716, “Antimicrobial susceptibility patterns for recent clinical isolates of anaerobic bacteria in South Korea” (2010).

Experiments:
[1] = tested on: Bacteroides caccae; assay: Antimicrobial activity against Bacteroides caccae assessed as percent resistant isolates after 48 hrs by agar dilution method; type: functional
In short: (§1)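 CLSI agar dilution on recent Korean clinical anaerobe isolates. Inoculum 10^5 CFU per spot by replicator. Plates incubated in an anaerobic chamber at 37°C for 48 h. For piperacillin plus tazobactam, tazobactam was held constant at 4 μg/ml. Resistance and susceptibility rates derived from MICs.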

[2] = tested on: Finegoldia magna; assay: Antimicrobial activity against Finegoldia magna after 48 hrs by agar dilution method; type: functional
In short: (§2)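 CLSI agar dilution (M11-A7); inoculum 10^5 CFU applied by replicator; plates incubated anaerobically 48 h at 37°C. For piperacillin-tazobactam, tazobactam held constant at 4 μg/ml.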

[3] = tested on: Bacteroides ovatus; assay: Antimicrobial activity against Bacteroides ovatus assessed as percent susceptible isolates after 48 hrs by agar dilution method; type: functional
[4] = tested on: Fusobacterium nucleatum; assay: Antimicrobial activity against Fusobacterium nucleatum after 48 hrs by agar dilution method; type: functional; in short: as §2
[5] = tested on: Parabacteroides distasonis; assay: Antimicrobial activity against Bacteroides distasonis after 48 hrs by agar dilution method; type: functional
In short: (§3)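 MICs on clinical anaerobe isolates by the CLSI agar dilution method. Inoculum of 10^5 CFU applied with a Steers replicator. Plates incubated 48 h at 37°C in an anaerobic chamber.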

[6] = tested on: Schaalia odontolytica; assay: Antimicrobial activity against Actinomyces odontolyticus assessed as percent susceptible isolates after 48 hrs by agar dilution method; type: functional
[7] = tested on: Bacteroides caccae; assay: Antimicrobial activity against Bacteroides caccae assessed as percent susceptible isolates after 48 hrs by agar dilution method; type: functional
[8] = tested on: Porphyromonas asaccharolytica; assay: Antimicrobial activity against Porphyromonas asaccharolytica after 48 hrs by agar dilution method; type: functional; in short: as §2
[9] = tested on: Actinomyces israelii; assay: Antimicrobial activity against Actinomyces israelii after 48 hrs by agar dilution method; type: functional; in short: as §3
[10] = tested on: Finegoldia magna; assay: Antimicrobial activity against Finegoldia magna assessed as percent resistant isolates after 48 hrs by agar dilution method; type: functional; in short: as §1
[11] = tested on: Bacteroides fragilis; assay: Antimicrobial activity against Bacteroides fragilis after 48 hrs by agar dilution method; type: functional; in short: as §3
[12] = tested on: Anaerococcus prevotii; assay: Antimicrobial activity against Anaerococcus prevotii after 48 hrs by agar dilution method; type: functional; in short: as §3
[13] = tested on: Clostridioides difficile; assay: Antimicrobial activity against Clostridium difficile assessed as percent susceptible isolates after 48 hrs by agar dilution method; type: functional
[14] = tested on: Schaalia meyeri; assay: Antimicrobial activity against Actinomyces meyeri after 48 hrs by agar dilution method; type: functional; in short: as §3
[15] = tested on: Peptostreptococcus anaerobius; assay: Antimicrobial activity against Peptostreptococcus anaerobius assessed as percent susceptible isolates after 48 hrs by agar dilution method; type: functional; in short: as §1
[16] = tested on: Peptostreptococcus anaerobius; assay: Antimicrobial activity against Peptostreptococcus anaerobius after 48 hrs by agar dilution method; type: functional; in short: as §2
[17] = tested on: Eubacterium sp.; assay: Antimicrobial activity against Eubacterium sp. assessed as percent susceptible isolates after 48 hrs by agar dilution method; type: functional; in short: as §2
[18] = tested on: Clostridioides difficile; assay: Antimicrobial activity against Clostridium difficile after 48 hrs by agar dilution method; type: functional
[19] = tested on: Anaerococcus prevotii; assay: Antimicrobial activity against Anaerococcus prevotii assessed as percent susceptible isolates after 48 hrs by agar dilution method; type: functional
[20] = tested on: Anaerococcus prevotii; assay: Antimicrobial activity against Anaerococcus prevotii assessed as percent resistant isolates after 48 hrs by agar dilution method; type: functional; in short: as §1
[21] = tested on: Bifidobacterium adolescentis; assay: Antimicrobial activity against Bifidobacterium adolescentis after 48 hrs by agar dilution method; type: functional; in short: as §3
[22] = tested on: Phocaeicola vulgatus; assay: Antimicrobial activity against Bacteroides vulgatus assessed as percent resistant isolates after 48 hrs by agar dilution method; type: functional; in short: as §1
[23] = tested on: Prevotella buccae; assay: Antimicrobial activity against Prevotella buccae assessed as percent susceptible isolates after 48 hrs by agar dilution method; type: functional, Segatella buccae; in short: as §2
[24] = tested on: Fusobacterium mortiferum; assay: Antimicrobial activity against Fusobacterium mortiferum after 48 hrs by agar dilution method; type: functional; in short: as §2
[25] = tested on: Clostridioides difficile; assay: Antimicrobial activity against Clostridium difficile assessed as percent resistant isolates after 48 hrs by agar dilution method; type: functional
[26] = tested on: Bacteroides ovatus; assay: Antimicrobial activity against Bacteroides ovatus after 48 hrs by agar dilution method; type: functional; in short: as §3
[27] = tested on: Peptoniphilus asaccharolyticus; assay: Antimicrobial activity against Peptoniphilus asaccharolyticus assessed as percent resistant isolates after 48 hrs by agar dilution method; type: functional; in short: as §1
[28] = tested on: Bifidobacterium sp.; assay: Antimicrobial activity against Bifidobacterium sp. after 48 hrs by agar dilution method; type: functional; in short: as §3
[29] = tested on: Clostridium perfringens; assay: Antimicrobial activity against Clostridium perfringens assessed as percent susceptible isolates after 48 hrs by agar dilution method; type: functional
[30] = tested on: Eubacterium sp.; assay: Antimicrobial activity against Eubacterium sp. after 48 hrs by agar dilution method; type: functional; in short: as §2
[31] = tested on: Prevotella bivia; assay: Antimicrobial activity against Prevotella bivia assessed as percent resistant isolates after 48 hrs by agar dilution method; type: functional; in short: as §1
[32] = tested on: Actinomyces israelii; assay: Antimicrobial activity against Actinomyces israelii assessed as percent susceptible isolates after 48 hrs by agar dilution method; type: functional
[33] = tested on: Phocaeicola vulgatus; assay: Antimicrobial activity against Bacteroides vulgatus assessed as percent susceptible isolates after 48 hrs by agar dilution method; type: functional
[34] = tested on: Bacteroides fragilis; assay: Antimicrobial activity against Bacteroides fragilis assessed as percent susceptible isolates after 48 hrs by agar dilution method; type: functional
[35] = tested on: Bacteroides fragilis; assay: Antimicrobial activity against Bacteroides fragilis assessed as percent resistant isolates after 48 hrs by agar dilution method; type: functional; in short: as §1
[36] = tested on: Eggerthella lenta; assay: Antimicrobial activity against Eubacterium lentum assessed as percent susceptible isolates after 48 hrs by agar dilution method; type: functional; in short: as §2
[37] = tested on: Peptoniphilus asaccharolyticus; assay: Antimicrobial activity against Peptoniphilus asaccharolyticus assessed as percent susceptible isolates after 48 hrs by agar dilution method; type: functional; in short: as §2
[38] = tested on: Prevotella intermedia; assay: Antimicrobial activity against Prevotella intermedia after 48 hrs by agar dilution method; type: functional; in short: as §2
[39] = tested on: Bacteroides ovatus; assay: Antimicrobial activity against Bacteroides ovatus assessed as percent resistant isolates after 48 hrs by agar dilution method; type: functional; in short: as §1
[40] = tested on: Hoylesella oralis; assay: Antimicrobial activity against Prevotella oralis assessed as percent susceptible isolates after 48 hrs by agar dilution method; type: functional
In short: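 CLSI agar dilution MIC testing of clinical isolates. 10^5 CFU spotted by replicator, plates incubated 48 h at 37°C in an anaerobic chamber. Susceptibility rates derived from the MICs.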

[41] = tested on: Parvimonas micra; assay: Antimicrobial activity against Peptostreptococcus micros assessed as percent susceptible isolates after 48 hrs by agar dilution method; type: functional; in short: as §1
[42] = tested on: Actinomyces naeslundii; assay: Antimicrobial activity against Actinomyces naeslundii after 48 hrs by agar dilution method; type: functional; in short: as §3
[43] = tested on: Fusobacterium necrogenes; assay: Antimicrobial activity against Fusobacterium necrogenes after 48 hrs by agar dilution method; type: functional; in short: as §2
[44] = tested on: Eggerthella lenta; assay: Antimicrobial activity against Eubacterium lentum assessed as percent resistant isolates after 48 hrs by agar dilution method; type: functional; in short: as §1
[45] = tested on: Bifidobacterium adolescentis; assay: Antimicrobial activity against Bifidobacterium adolescentis assessed as percent resistant isolates after 48 hrs by agar dilution method; type: functional; in short: as §1
[46] = tested on: Bifidobacterium sp.; assay: Antimicrobial activity against Bifidobacterium sp. assessed as percent resistant isolates after 48 hrs by agar dilution method; type: functional; in short: as §1
[47] = tested on: Eubacterium sp.; assay: Antimicrobial activity against Eubacterium sp. assessed as percent resistant isolates after 48 hrs by agar dilution method; type: functional; in short: as §1
[48] = tested on: Schaalia odontolytica; assay: Antimicrobial activity against Actinomyces odontolyticus assessed as percent resistant isolates after 48 hrs by agar dilution method; type: functional; in short: as §1

Cc1ncc([N+](=O)[O-])n1CCO [METRONIDAZOLE]
0.13 mg/L: MIC [4] | MIC [8] | MIC [24] | MIC [43]
1 mg/L: MIC90 [2] | MIC50 [12] | MIC90 [12] | MIC90 [16] | MIC50 [18] | MIC90 [18]
100%: Activity [3] | Activity [7] | Activity [13] | Activity [15] | Activity [19] | Activity [23] | Activity [29] | Activity [33] | Activity [34] | Activity [37] | Activity [40]
0%: Activity [1] | Activity [10] | Activity [20] | Activity [22] | Activity [25] | Activity [27] | Activity [31] | Activity [35] | Activity [39] | Activity [41]
16 mg/L: MIC50 [9] | MIC50 [14] | MIC50 [21] | MIC50 [28] | MIC50 [30] | MIC50 [42]
46%: Activity [6] | Activity [17] | Activity [32] | Activity [36]
2 mg/L: MIC50 [5] | MIC90 [5] | MIC50 [11] | MIC90 [11] | MIC50 [26] | MIC90 [26] | MIC90 [38]
0.5 mg/L: MIC [2] | MIC50 [2] | MIC50 [16] | MIC [38] | MIC50 [38]
> 128 mg/L: MIC90 [9] | MIC90 [14] | MIC90 [21] | MIC90 [28] | MIC90 [30] | MIC90 [42]

CCC[C@@H]1C[C@@H](C(=O)N[C@@H]([C@H]2O[C@H](SC)[C@H](O)[C@@H](O)[C@H]2O)[C@H](C)Cl)N(C)C1 [CLINDAMYCIN]
83%: Activity [25]
85%: Activity [6] | Activity [17] | Activity [32] | Activity [36]
33%: Activity [27] | Activity [35]
23%: Activity [41]
60%: Activity [19]
40%: Activity [20]
0.06 mg/L: MIC [8] | MIC [9] | MIC50 [9] | MIC [14] | MIC50 [14] | MIC [21] | MIC50 [21] | MIC [24] | MIC [28] | MIC50 [28] | MIC [30] | MIC50 [30] | MIC [42] | MIC50 [42] | MIC [43]
0.5 mg/L: MIC50 [11]
≤ 0.06 mg/L: MIC50 [38] | MIC90 [38]
16%: Activity [3] | Activity [7] | Activity [33]
13%: Activity [10]
2 mg/L: MIC50 [12]
80%: Activity [29]
0.125 mg/L: MIC50 [16]
128 mg/L: MIC90 [12] | MIC90 [18]
15%: Activity [44] | Activity [46] | Activity [47] | Activity [48]
8%: Activity [45] | Activity [13]
77%: Activity [15]
50%: Activity [23] | Activity [40]
64 mg/L: MIC90 [2] | MIC90 [16] | MIC50 [18]
68%: Activity [1] | Activity [22] | Activity [39]
0.25 mg/L: MIC50 [2]
67%: Activity [34] | Activity [37]
> 128 mg/L: MIC50 [5] | MIC90 [5] | MIC90 [9] | MIC90 [11] | MIC90 [14] | MIC90 [21] | MIC50 [26] | MIC90 [26] | MIC90 [28] | MIC90 [30] | MIC90 [42]
